# Source: ChEMBL document CHEMBL4665829, “Synthesis, Structure-Activity Relationship, and Antimalarial Efficacy of 6-Chloro-2-arylvinylquinolines” (J Med Chem, 2020)
# Active and inactive are the calls of the source. The rule behind the calls is not given here.
# System: Plasmodium falciparum
# Assay: Antiplasmodial activity against synchronized chloroquine-resistant Plasmodium falciparum Dd2 reduction in microbial growth at 50 nM treated with compound at 42 hrs post infection measured after 12 hrs by Giemsa staining-based microscopic analysis
# Type: functional, organism-based
# Conditions: not given
# In short: (§1)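 Dd2 cultures tightly synchronized by magnetic separation and sorbitol were dosed at 5 × EC50 at 6, 18, 30 or 42 h post-invasion. Controls: DHA 50 nM, atovaquone 6.6 nM, DMSO 0.1%. Sampled every 12 h for Giemsa thin smears and for flow cytometry: glutaraldehyde/paraformaldehyde fixation, Triton permeabilization, RNAse, 500 nM YOYO-1, 500,000 events/sample. Three independent biological replicates.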
row,SMILES,Activity
1,C[C@H]1[C@@H](O)O[C@@H]2O[C@@]3(C)CC[C@H]4[C@H](C)CC[C@@H]1[C@@]24OO3 [ARTENIMOL],Active

# System: Plasmodium falciparum
# Assay: Antiplasmodial activity against synchronized chloroquine-resistant Plasmodium falciparum Dd2 reduction in microbial growth at 50 nM treated with compound at 42 hrs post infection measured after 12 hrs by YOYO-1 staining-based flow cytometric analysis
# Type: functional, organism-based
# Conditions: not given
# In short: as §1
row,SMILES,Activity
1,C[C@H]1[C@@H](O)O[C@@H]2O[C@@]3(C)CC[C@H]4[C@H](C)CC[C@@H]1[C@@]24OO3 [ARTENIMOL],Active

# System: Plasmodium falciparum
# Assay: Antiplasmodial activity against synchronous gametocyte late stage of Plasmodium falciparum 3D7 harboring luc7 incubated for 72 hrs by ONE-Glo luciferase assay
# Type: functional, organism-based
# Conditions: 3D7, 72 h
# In short: (§2)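 Gametocytes of P. falciparum 3D7 luc7 induced by nutrient starvation, cultured in heparin medium to remove asexual stages, Percoll-purified as early (II–III) or late (IV–V) stage. 50,000 gametocytes/well exposed 72 h to a 19-point gradient, 0.038 nM–10 μM. ONE-Glo luciferase read after 5 min. EC50 by nonlinear curve fit; three experiments.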
row,SMILES,EC50
1,C[C@H]1[C@@H](O)O[C@@H]2O[C@@]3(C)CC[C@H]4[C@H](C)CC[C@@H]1[C@@]24OO3 [ARTENIMOL],0.0374 µM
2,CN(C)c1ccc2nc3ccc(N(C)C)cc3[s+]c2c1 [METHYLENE BLUE ANHYDROUS],0.107 µM

# System: Plasmodium falciparum
# Assay: Parasiticidal activity against chloroquine-resistant Plasmodium falciparum Dd2 infected in RBC assessed as reduction in parasitemia at 50 nM incubated for 6 to 48 hrs followed by compound washout and then incubated for 96 hrs by Giemsa staining based microscopic analysis
# Type: functional, organism-based
# Conditions: time hrs 6-48
# In short: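 Controls: 0.15% DMSO, DHA 50 nM, atovaquone 6.6 nM. Drug removed by three RPMI washes, then parasitemia followed daily for 96 h by Giemsa thin smears. Three independent biological replicates.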
row,SMILES,Activity
1,C[C@H]1[C@@H](O)O[C@@H]2O[C@@]3(C)CC[C@H]4[C@H](C)CC[C@@H]1[C@@]24OO3 [ARTENIMOL],Active

# System: Plasmodium falciparum
# Assay: Antiplasmodial activity against chloroquine-resistant Plasmodium falciparum Dd2 infected in human erythrocytes assessed as reduction in microbial growth after 72 hrs by SYBR green I staining based fluorescence assay
# Type: functional, organism-based
# Conditions: Dd2, Erythrocyte
# In short: (§3)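 SYBR Green I assay: twofold serial dilutions on P. falciparum cultures at 1% parasitemia, 1% hematocrit, 37 °C, 5% CO₂, 72 h, max 0.1% DMSO. DMSO and CQ as growth and inhibition controls. Plates frozen at −80 °C, thawed, lysed in Tris/saponin/EDTA/Triton buffer with 0.01% SYBR Green I, 1 h dark at room temperature. Fluorescence read at 485 ex/530 em. EC50 by nonlinear dose–response fit.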
row,SMILES,EC50
1,CCN(CC)CCCC(C)Nc1ccnc2cc(Cl)ccc12 (stereo not drawn) [CHLOROQUINE],0.174 µM

# System: HepG2
# Assay: Cytotoxicity against human HepG2 cells assessed as reduction in cell viability after 48 hrs by MTS assay
# Type: cell-based
# Conditions: HepG2, 48 h
# In short: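 HepG2 cells were seeded at 2250 per well and grown 24 h at 37 °C, 5% CO₂. Serial dilutions starting at 25 μM were added for a further 48 h. MTS was then added for 3 h at 37 °C and absorbance read at 490 nm. EC₅₀ came from nonlinear dose–response fits.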
row,SMILES,EC50
1,CCN(CC)CCCC(C)Nc1ccnc2cc(Cl)ccc12 (stereo not drawn) [CHLOROQUINE],10.4 µM

# System: not listed separately
# Assay: Drug level in mouse liver microsomes treated with 6-chloro-N-(4-morpholinobutyl)-2-(2-(pyridin-4-yl)vinyl)quinolin-4-amine measured up to 60 mins by LC-MS analysis
# Type: ADME, Microsome
# Conditions: 1 h
# In short: (§4)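 Microsomal incubations: mouse liver microsomes at 0.5 mg/mL, 1 μM compound, pH 7.4 phosphate, 37 °C, NADPH-regenerating system. The metabolite mixture was analysed by LC–MS after 15, 30 and 60 min.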
row,Drug uptake,SMILES
1,Active,OCCNCCCCNc1cc(/C=C/c2ccncc2)nc2ccc(Cl)cc12
2,Active,NCCCCNc1cc(/C=C/c2ccncc2)nc2ccc(Cl)cc12

# System: not listed separately
# Assay: Drug level in mouse liver microsomes treated with N1-(6-chloro-2-(4-fluorostyryl)quinolin-4-yl)-N2,N2-dimethylethane-1,2-diamine measured up to 60 mins by LC-MS analysis
# Type: ADME, Microsome
# Conditions: 1 h
# In short: as §4
row,Drug uptake,SMILES
1,Active,NCCNc1cc(/C=C/c2ccc(F)cc2)nc2ccc(Cl)cc12
2,Active,CNCCNc1cc(/C=C/c2ccc(F)cc2)nc2ccc(Cl)cc12

# System: Plasmodium falciparum
# Assay: Antiplasmodial activity against chloroquine-sensitive Plasmodium falciparum 3D7 infected in human erythrocytes assessed as reduction in microbial growth after 72 hrs by SYBR green I staining based fluorescence assay
# Type: functional, organism-based
# Conditions: 3D7, Erythrocyte
# In short: as §3
row,SMILES,EC50
1,CCN(CC)CCCC(C)Nc1ccnc2cc(Cl)ccc12 (stereo not drawn) [CHLOROQUINE],0.0178 µM

# System: not listed separately
# Assay: Drug level in mouse liver microsomes treated with N1,N1-diethyl-N4-(6-methoxy-2-(4-nitrostyryl)quinolin-4-yl)pentane-1,4-diamine measured up to 60 mins by LC-MS analysis
# Type: ADME, Microsome
# Conditions: 1 h
# In short: as §4
row,Drug uptake,SMILES
1,Active,CCN(CC)CCCC(C)Nc1cc(/C=C/c2ccc([N+](=O)[O-])cc2)nc2ccc(O)cc12 (stereo not drawn)
2,Active,CCNCCCC(C)Nc1cc(/C=C/c2ccc([N+](=O)[O-])cc2)nc2ccc(OC)cc12 (stereo not drawn)

# System: not listed separately
# Assay: Drug level in mouse liver microsomes treated with 6-chloro-2-(4-fluorostyryl)-N-(2-(4-methylpiperazin-1-yl)ethyl)quinolin-4-amine measured up to 60 mins by LC-MS analysis
# Type: ADME, Microsome
# Conditions: 1 h
# In short: as §4
row,Drug uptake,SMILES
1,Active,Fc1ccc(/C=C/c2cc(NCCN3CCNCC3)c3cc(Cl)ccc3n2)cc1

# System: Hemozoin
# Assay: Inhibition of beta-hematin formation at 12.5 to 200 uM after 16 hrs by inverted microscopic analysis
# Conditions: dose microM 12.5-200, time 16.0 hrs
# In short: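 Hemin (2 mM stock in 0.1 M NaOH; 100 μM final), propionate buffer pH 5.2 and sonicated phosphatidylcholine were incubated with a compound concentration series for 16 h at 37 °C with gentle shaking. Crystals were imaged by inverted microscope before quenching with 7.5% SDS in bicarbonate, pH 9.1. Free hemin was measured at 405 nm against a 0–16 μM calibration. Three independent experiments.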
row,SMILES,inhibition
1,CCN(CC)CCCC(C)Nc1ccnc2cc(Cl)ccc12 (stereo not drawn) [CHLOROQUINE],Active

# System: Plasmodium falciparum
# Assay: Antiplasmodial activity against synchronous gametocyte early stage of Plasmodium falciparum 3D7 harboring luc7 incubated for 72 hrs by ONE-Glo luciferase assay
# Type: functional, organism-based
# Conditions: 3D7, 72 h
# In short: as §2
row,SMILES,EC50
1,C[C@H]1[C@@H](O)O[C@@H]2O[C@@]3(C)CC[C@H]4[C@H](C)CC[C@@H]1[C@@]24OO3 [ARTENIMOL],0.0174 µM
2,CN(C)c1ccc2nc3ccc(N(C)C)cc3[s+]c2c1 [METHYLENE BLUE ANHYDROUS],0.0747 µM
